Source: ChEMBL document CHEMBL2169848, “Synthesis physicochemical profile and PAMPA study of new NO-donor edaravone co-drugs” (Bioorg Med Chem, 2012)
Activity calls are given as the source filed them. No cut-off for these calls is given here.

What was measured:
[1] = Half life in Wistar rat liver homogenate at 200 uM by RP-HPLC analysis; format: ADME, tissue-based
In short: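 Liver from male Wistar rats (200–250 g), 20% homogenate spun at 8000g. Incubated at 37 °C in Tris-HCl/KCl 100/150 mM, pH 7.4, with 6.4 mg protein/mL, 2 mM GSH and 1 mM NADPH. Compound 200 µM final, added from a 10 mM acetonitrile stock. Aliquots deproteinized with cold acetonitrile and analysed by RP-HPLC. Half-life from n = 3.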

[2] = Half life in 0.1 M HCl/MeOH 60/40 (v/v) mixture by RP-HPLC analysis; format: physicochemical
In short: (§1)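 Methanolic compound solution (0.5 mM, 2 mL) diluted to 10 mL with 0.1 M HCl/MeOH 60/40 (v/v) and kept at 37 °C. Aliquots taken at intervals and analysed by RP-HPLC (C18, acetonitrile/water gradient, 240 nm) with calibration over 1–200 µM. Half-life from n = 3.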

[3] = Lipophilicity, log P of the compound in octanol-buffer at pH 7 by HPLC analysis; format: physicochemical
In short: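 Retention measured by isocratic RP-HPLC on an RP-amide-C16 column at 30 °C. Mobile phase was pH 7.0 phosphate buffer/methanol, 30–70%, ionic strength 20 mM; uracil used as dead-time marker. log kw extrapolated from at least four methanol ratios, each injected at least three times. Converted to logPoct via a reference line of 63 compounds.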

[4] = Half life in 5% DMSO/0.1 M KCl by RP-HPLC analysis; format: physicochemical; details: for half-life: 5% DMSO/0.1 M KCl
In short: (§2)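 10 mM DMSO stock added to water with 0.1 M KCl to give 5% DMSO (v/v), then filtered. Room temperature. Compound followed by RP-HPLC (C18, methanol/water gradient, 240 nm), calibration 1–200 µM. Half-life from n = 3.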

[5] = Half life in human serum at 250 uM by RP-HPLC analysis; format: ADME, cell-free
In short: (§3)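 Compound added from a 10 mM methanol stock to human serum (male AB plasma) at 37 °C, final 250 µM. Aliquots taken at intervals and deproteinized with acetonitrile containing 0.1% TFA, then centrifuged and filtered. Analysed by RP-HPLC. Half-life from n = 3.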

[6] = Stability in 5% DMSO/0.1 M KCl by RP-HPLC analysis; format: physicochemical; in short: as §2
Serum = assay: Stability in human serum at 250 uM by RP-HPLC analysis; format: ADME, cell-free; in short: as §3
[7] = Stability in 0.1 M HCl/MeOH 60/40 (v/v) mixture by RP-HPLC analysis; format: physicochemical; details: buffer; in short: as §1
Liver [8] = assay: Induction of nitrate production in Wistar rat liver homogenate at 200 uM after 5 hrs by griess method; format: functional, tissue-based
In short: (§4)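 Male Wistar rat liver homogenate (6.4 mg protein/mL; 2 mM GSH, 1 mM NADPH; Tris-HCl/KCl pH 7.4; 37 °C) with compound at 200 µM final. Deproteinized filtrate mixed with Griess reagent: nitrite after 10 min at 37 °C; nitrite+nitrate after VCl3 reduction, 45 min at 37 °C. Absorbance at 540 nm, calibration 1–100 µM. Expressed as %mol per mol compound, n = 3.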

[9] = Permeability of the compound by PAMPA-HDM method; format: ADME
In short: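 96-well polycarbonate filters impregnated with 5% hexadecane in hexane. Donor held compound in water with 5% DMSO and 100 mM KCl; acceptor held the same medium. Incubated at room temperature with shaking at 150 rpm for 1–6 h. Both compartments quantified by RP-HPLC. logPe and retention R calculated with correction for hydrolysis; membrane integrity checked by electrical resistance.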

Liver [10] = assay: Induction of nitrite production in Wistar rat liver homogenate at 200 uM after 5 hrs by griess method; format: functional, tissue-based; in short: as §4
Mus musculus [11] = assay: Induction of nitrite release in mouse assessed as nitrite AUC (0 to 24 hrs) at 10 mg/kg, po measured over 24 hrs by LC-MS/MS analysis; format: organism-based; design: time < 24 hr, dose 10 mg/kg, route oral; details: in vivo
In short: (§5)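 Mice dosed orally at 10 mg/kg in imwitor742/tween80 50/50; blood drawn at fixed times over 24 h and precipitated with 3 volumes acetonitrile. Nitrite converted to naphtotriazole with DAN (1 mM, 10 µL per 200 µL sample) at room temperature and measured by LC-MS/MS against a 0.01-10 µM NAT calibration; basal level and conversion factor from spikes; AUC0-24h.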

Thoracic aorta [12] = assay: Vasodilatory activity in Wistar rat denuded thoracic aorta assessed as inhibition of L-phenylephrine-induced contraction; format: functional, tissue-based
In short: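 Endothelium-denuded thoracic aorta strips from male Wistar rats (180–200 g) in gassed Krebs-type buffer at 37 °C, pH 7.4. Strips equilibrated 1.5 h, then contracted with 1 µM L-phenylephrine. Cumulative concentrations added at plateau and isometric tension recorded. EC50 (±SEM) in µM from at least five experiments.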

Thoracic aorta [13] = assay: Vasodilatory activity in Wistar rat thoracic aorta assessed as inhibition of L-phenylephrine-induced contraction in presence of 1 uM 1H-[1,2,4]oxadiazolo[4,3-a]quinoxalin-1-one; format: functional, tissue-based
In short: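 Same rat aorta strip protocol with 1 µM L-phenylephrine precontraction. 1 µM ODQ was added 5 min before contraction, pre-incubating for at least 30 min before the vasodilator. Isometric recording; EC50 (±SEM) in µM from at least five experiments.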

Liver [14] = assay: Induction of nitrite production in Wistar rat liver homogenate at 200 uM by griess method; format: functional, tissue-based; details: TDE = time-dependent effect; in short: as §4
Liver [15] = assay: Induction of nitrate production in Wistar rat liver homogenate at 200 uM by griess method; format: functional, tissue-based; details: TDE = time-dependent effect; in short: as §4
Mus musculus [16] = assay: AUC (0 to 24 hrs) in mouse assessed isosorbide mononitrate as at 10 mg/kg, po after 24 hrs; format: ADME, organism-based, Plasma; design: time < 24 hr, dose 10 mg/kg, route oral; details: in vivo; in short: as §5

| Structure (SMILES) | half-life at 200 µM [1] [min] | half-life [2] [h] | logD [3] | half-life [4] [h] | half-life at 250 µM [5] [h] | inhibition (Thoracic aorta [12]) | EC50 (Thoracic aorta [13]) [µM] | also measured |
| --- | --- | --- | --- | --- | --- | --- | --- | --- |
| Cc1cc(OC(=O)CCCCCO[N+](=O)[O-])n(-c2ccccc2)n1 | < 1 | 1 | 3.79 | 31 | < 0.0167 |  |  |  |
| CC1=NN(c2ccccc2)C(=O)C1 [EDARAVONE] |  |  | 1.44 |  |  |  |  | Stability [6]: Stable; Stability (Serum): Stable; Stability [7]: Stable |
| Cc1cc(OC(=O)c2ccc(CC(CO[N+](=O)[O-])O[N+](=O)[O-])cc2)n(-c2ccccc2)n1 (configuration not stated) | < 1 | 8 | 4.88 |  | 0.118 |  |  | Activity (Liver [8]): Active; log Pe [9]: ND(Insoluble); Activity (Liver [10]): Active; t1/2 [4]: ND(Insoluble) |
| Cc1cc(OC(=O)OCCCO[N+](=O)[O-])n(-c2ccccc2)n1 | < 1 | 1.4 | 3.35 | 13 | < 0.0167 |  |  | AUC (Mus musculus [11]): 964 µM·min |
| O=[N+]([O-])OCCCCCCO |  |  |  |  |  | Dose-dependent effect | > 100 | EC50 (Thoracic aorta [12]): 1.5 µM |
| Cc1cc(OC(=O)OCCCCCCO[N+](=O)[O-])n(-c2ccccc2)n1 | < 1 | 4 | 4.39 | 25 | < 0.0167 |  |  |  |
| Cc1cc(OC(=O)CCCC(CO[N+](=O)[O-])O[N+](=O)[O-])n(-c2ccccc2)n1 (configuration not stated) | < 1 | 0.7 | 3.95 | 10 | < 0.0167 |  |  |  |
| O=C(O)c1ccc(CCCO[N+](=O)[O-])cc1 |  |  |  |  |  | Dose-dependent effect | > 100 |  |
| O=C(O)c1ccc(OCCCO[N+](=O)[O-])cc1 |  |  |  |  |  | Dose-dependent effect |  |  |
| Cc1cc(OC(=O)C(C)(C)CCC(CO[N+](=O)[O-])O[N+](=O)[O-])n(-c2ccccc2)n1 (configuration not stated) | 3 | 10 | 4.04 | 16 | 0.27 | Dose-dependent effect | > 100 | Activity (Liver [14]): tde; Activity (Liver [8]): Active; EC50 (Thoracic aorta [12]): 2.5 µM; Activity (Liver [10]): Active; Activity (Liver [15]): tde |
| O=[N+]([O-])O[C@H]1CO[C@H]2[C@@H]1OC[C@H]2O[N+](=O)[O-] [ISOSORBIDE DINITRATE] |  |  |  |  |  |  |  | AUC (Mus musculus [16]): 2352 µM·min |
| Cc1cc(OC(=O)c2ccc(CCCO[N+](=O)[O-])cc2)n(-c2ccccc2)n1 | < 1 | 13 | 4.76 |  | 0.0667 |  |  | log Pe [9]: ND(Insoluble); t1/2 [4]: ND(Insoluble) |
| O=C(O)c1ccc(OCC(CO[N+](=O)[O-])O[N+](=O)[O-])cc1 (configuration not stated) |  |  |  |  |  | Dose-dependent effect |  |  |
| CC(C)(CO[N+](=O)[O-])C(=O)O |  |  |  |  |  | Dose-dependent effect | > 100 | EC50 (Thoracic aorta [12]): 13 µM |
| O=C(O)c1ccc(CC(CO[N+](=O)[O-])O[N+](=O)[O-])cc1 (configuration not stated) |  |  |  |  |  | Dose-dependent effect | > 100 |  |
| Cc1cc(OC(=O)OCCCCC(CO[N+](=O)[O-])O[N+](=O)[O-])n(-c2ccccc2)n1 (configuration not stated) | < 1 | 3.1 | 4.63 | 6 | < 0.0167 |  |  | Activity (Liver [8]): Active; Activity (Liver [10]): Active |
| O=C(O)CCCCCO[N+](=O)[O-] |  |  |  |  |  | Dose-dependent effect | > 100 |  |
| Cc1cc(OC(=O)C(C)(C)CO[N+](=O)[O-])n(-c2ccccc2)n1 | < 1 | 1.9 | 3.55 | 36 | 0.0317 |  |  |  |
| O=[N+]([O-])OCCCO [ABRUCOMSTAT] |  |  |  |  |  | Dose-dependent effect | > 100 | EC50 (Thoracic aorta [12]): 4 µM |
| CC(C)(CCCCO[N+](=O)[O-])C(=O)O |  |  |  |  |  | Dose-dependent effect | > 100 | EC50 (Thoracic aorta [12]): 8.9 µM |
| Cc1cc(OC(=O)c2ccc(OCC(CO[N+](=O)[O-])O[N+](=O)[O-])cc2)n(-c2ccccc2)n1 (configuration not stated) | < 1 | 25 | 5.14 |  | 0.13 |  |  | Activity (Liver [8]): Active; log Pe [9]: ND(Insoluble); Activity (Liver [10]): Active; t1/2 [4]: ND(Insoluble) |
| Cc1cc(OC(=O)C(C)(C)CCCCO[N+](=O)[O-])n(-c2ccccc2)n1 | 2 | 24 | 4.3 | 22 | 0.222 | Dose-dependent effect | > 100 | Activity (Liver [14]): tde; AUC (Mus musculus [11]): 1790 µM·min; EC50 (Thoracic aorta [12]): 11 µM; Activity (Liver [15]): tde |
| CC(C)(CCC(CO[N+](=O)[O-])O[N+](=O)[O-])C(=O)O (configuration not stated) |  |  |  |  |  | Dose-dependent effect | > 100 | EC50 (Thoracic aorta [12]): 4.2 µM |
| Cc1cc(OC(=O)c2ccc(OCCCO[N+](=O)[O-])cc2)n(-c2ccccc2)n1 | < 1 | 35 | 4.74 |  | 0.0833 |  |  | log Pe [9]: ND(Insoluble); t1/2 [4]: ND(Insoluble) |
